Laboratory results reported in ChEMBL document CHEMBL1131316, “Potent antagonists of somatostatin: synthesis and biology” (J Med Chem, 1998).
Positions of bridges follow the written chain, without caps; N, C: chain ends. Non-standard residues stand in square brackets, D forms with d. Residues, ends and D or L forms follow the SMILES beside them. Phe(4-NO2) = N[C@@H](Cc1ccc([N+](=O)[O-])cc1)C(=O)O; dDip = N[C@@H](C(=O)O)C(c1ccccc1)c1ccccc1; Dip = N[C@H](C(=O)O)C(c1ccccc1)c1ccccc1; 2Nal = N[C@@H](Cc1ccc2ccccc2c1)C(=O)O; d2Nal = N[C@H](Cc1ccc2ccccc2c1)C(=O)O; 3Pal = N[C@@H](Cc1cccnc1)C(=O)O

Legend:
[1] = biological target: Somatostatin receptor type 3 (Homo sapiens, UniProt P32745); experiment: Binding affinity towards cloned human somatostatin 3 (hsst) receptor
Method in brief: (§1)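 Membranes from CHO-K1 cells stably transfected with the human receptor subtype (calcium phosphate transfection, G418 selection), homogenised and washed in Tris-HCl. Separated by filtration on PEI-soaked GF/C filters; nonspecific binding with 1.0 µM SRIF.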

[2] = biological target: Somatostatin receptor type 4 (Homo sapiens, UniProt P31391); experiment: Binding affinity towards cloned human somatostatin 4 (hsst) receptor
[3] = biological target: Somatostatin receptor type 1 (Homo sapiens, UniProt P30872); experiment: Binding affinity towards cloned human somatostatin 1 (hsst) receptor; method in brief: as §1
[4] = biological target: Somatostatin receptor type 2 (Homo sapiens, UniProt P30874); experiment: Binding affinity towards cloned human somatostatin 2 (hsst) receptor; method in brief: as §1
[5] = biological target: Somatostatin receptor type 5 (Homo sapiens, UniProt P35346); experiment: Binding affinity towards cloned human somatostatin 5 (hsst) receptor; method in brief: as §1
Somatostatin receptor = experiment: Compound was tested for in vitro SRIF inhibition of GH release in rats; type: functional
Method in brief: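 Adult male rat anterior pituitary cells, dispersed with trypsin/DNase, cultured 4-5 days. Then 3 h at 37 °C in medium 199 with 1% BSA, GHRH(1-29)NH2 1 nM and SRIF 1 nM, with analogue at six doses (up to 10 µM, some to 100 µM), triplicate wells. GH in medium measured by double-antibody RIA. Antagonist IC50 taken from n separate dose-response curves.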

Sequence of Somatostatin receptor type 1 (P30872 whole entry): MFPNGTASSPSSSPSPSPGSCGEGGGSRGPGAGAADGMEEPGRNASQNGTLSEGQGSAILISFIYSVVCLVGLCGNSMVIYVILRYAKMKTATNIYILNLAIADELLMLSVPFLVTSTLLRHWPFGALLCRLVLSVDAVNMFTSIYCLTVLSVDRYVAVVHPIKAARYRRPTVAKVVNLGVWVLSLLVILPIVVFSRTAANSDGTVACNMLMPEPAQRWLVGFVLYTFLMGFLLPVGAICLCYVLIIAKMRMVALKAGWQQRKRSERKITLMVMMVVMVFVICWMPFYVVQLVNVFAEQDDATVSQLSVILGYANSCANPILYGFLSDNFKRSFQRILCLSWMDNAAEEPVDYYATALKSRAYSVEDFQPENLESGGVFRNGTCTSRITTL
Sequence of Somatostatin receptor type 4 (P31391 whole entry): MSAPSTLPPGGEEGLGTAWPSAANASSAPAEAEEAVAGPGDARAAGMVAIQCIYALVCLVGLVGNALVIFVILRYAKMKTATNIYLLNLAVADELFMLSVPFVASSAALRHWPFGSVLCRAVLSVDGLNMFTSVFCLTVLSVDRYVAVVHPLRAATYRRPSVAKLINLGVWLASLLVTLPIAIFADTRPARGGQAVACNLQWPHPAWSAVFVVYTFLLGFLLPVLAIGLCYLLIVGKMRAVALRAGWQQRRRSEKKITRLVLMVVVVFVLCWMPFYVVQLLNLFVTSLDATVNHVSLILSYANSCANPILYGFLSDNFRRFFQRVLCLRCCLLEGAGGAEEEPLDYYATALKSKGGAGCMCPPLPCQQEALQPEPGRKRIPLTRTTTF
Sequence of Somatostatin receptor type 3 (P32745 whole entry): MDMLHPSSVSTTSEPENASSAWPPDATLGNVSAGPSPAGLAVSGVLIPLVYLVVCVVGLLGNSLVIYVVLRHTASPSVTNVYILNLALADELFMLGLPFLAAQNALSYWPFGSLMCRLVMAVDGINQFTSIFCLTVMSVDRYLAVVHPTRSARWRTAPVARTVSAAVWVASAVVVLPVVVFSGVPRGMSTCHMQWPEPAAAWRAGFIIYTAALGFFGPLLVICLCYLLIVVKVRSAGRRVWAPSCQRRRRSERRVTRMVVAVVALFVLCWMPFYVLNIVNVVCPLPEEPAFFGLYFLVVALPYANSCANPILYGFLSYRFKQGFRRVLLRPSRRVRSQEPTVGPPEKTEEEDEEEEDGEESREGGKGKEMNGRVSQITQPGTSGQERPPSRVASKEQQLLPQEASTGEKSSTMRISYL
Sequence of Somatostatin receptor type 5 (P35346 whole entry): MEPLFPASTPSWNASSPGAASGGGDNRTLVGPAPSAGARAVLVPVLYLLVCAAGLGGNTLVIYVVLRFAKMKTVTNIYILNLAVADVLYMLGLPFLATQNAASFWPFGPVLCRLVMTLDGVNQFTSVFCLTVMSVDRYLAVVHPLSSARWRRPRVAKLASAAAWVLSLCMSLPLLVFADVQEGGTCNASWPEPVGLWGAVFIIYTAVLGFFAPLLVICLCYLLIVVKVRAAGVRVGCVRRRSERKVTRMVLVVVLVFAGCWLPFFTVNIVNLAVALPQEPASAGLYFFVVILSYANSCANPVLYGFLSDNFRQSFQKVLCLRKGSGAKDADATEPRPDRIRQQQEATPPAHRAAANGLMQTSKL
Sequence of Somatostatin receptor type 2 (P30874 whole entry): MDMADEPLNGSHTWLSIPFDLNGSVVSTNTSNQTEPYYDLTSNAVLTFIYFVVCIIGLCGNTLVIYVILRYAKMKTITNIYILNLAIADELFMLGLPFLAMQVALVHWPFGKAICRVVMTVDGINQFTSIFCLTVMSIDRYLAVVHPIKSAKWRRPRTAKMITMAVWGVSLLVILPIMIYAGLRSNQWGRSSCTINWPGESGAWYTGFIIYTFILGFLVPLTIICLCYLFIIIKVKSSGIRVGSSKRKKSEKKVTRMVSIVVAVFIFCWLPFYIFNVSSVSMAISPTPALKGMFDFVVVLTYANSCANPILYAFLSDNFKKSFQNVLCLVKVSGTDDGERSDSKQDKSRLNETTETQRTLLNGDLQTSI

Row | SMILES | IC50 [1] [nM] | IC50 [2] [nM] | IC50 [3] [nM] | Ki [4] [nM] | Ki [5] [nM] | IC50 (Somatostatin receptor) [nM]
1 | CC(C)[C@@H]1NC(=O)[C@H](CCCCN)NC(=O)[C@@H](Cc2c[nH]c3ccccc23)NC(=O)[C@H](Cc2cccnc2)NC(=O)[C@H](NC(=O)[C@@H](N)Cc2ccc([N+](=O)[O-])cc2)CSSC[C@@H](C(=O)N[C@@H](Cc2ccc(O)cc2)C(N)=O)NC1=O (H-[Phe(4-NO2)][dC][3Pal][dW]KVCY-NH2; disulfide 2-7) | 235 | 757 | 245 | 35.3 | 529 | –
2 | CC(C)[C@H](NC(=O)[C@H](CCCCN)NC(=O)[C@@H](Cc1c[nH]c2ccccc12)NC(=O)[C@H](Cc1ccc(O)cc1)NC(=O)[C@@H](Cc1ccc(Cl)cc1)NC(=O)[C@@H](N)Cc1ccccc1)C(=O)N[C@@H](Cc1ccccc1)C(=O)N[C@H](C(N)=O)[C@@H](C)O | 648 | 1000 | 1000 | 797 | 2740 | –
3 | C[C@@H](O)[C@@H]1NC(=O)[C@H](CCCCN)NC(=O)[C@@H](Cc2c[nH]c3ccccc23)NC(=O)[C@H](Cc2ccccc2)NC(=O)[C@H](Cc2ccccc2)NC(=O)[C@H](N)CSSC[C@H](C(N)=O)NC(=O)[C@H](Cc2ccccc2)NC1=O | 5.6 | – | 723 | 34.8 | 28 | –
4 | CC(C)[C@@H]1NC(=O)[C@H](CCCCN)NC(=O)[C@@H](Cc2c[nH]c3ccccc23)NC(=O)[C@H](Cc2ccc(O)cc2)NC(=O)[C@H](NC(=O)[C@@H](N)Cc2ccc(O)cc2)CSSC[C@@H](C(=O)N[C@H](Cc2ccc3ccccc3c2)C(N)=O)NC1=O | – | – | – | – | – | 64.8
5 | CC(C)[C@@H]1NC(=O)[C@H](CCCCN)NC(=O)[C@@H](Cc2c[nH]c3ccccc23)NC(=O)[C@H](Cc2ccc(O)cc2)NC(=O)[C@@H](C)N(C)C(=O)[C@H](Cc2ccccc2)NC1=O | 404 | – | 1000 | – | 1000 | –
6 | CC(C)[C@@H]1NC(=O)[C@H](CCCCN)NC(=O)[C@@H](Cc2c[nH]c3ccccc23)NC(=O)[C@H](Cc2ccc(O)cc2)NC(=O)[C@H](NC(=O)[C@@H](N)Cc2ccc3ccccc3c2)CSSC[C@@H](C(=O)N[C@@H](Cc2ccc(O)cc2)C(N)=O)NC1=O (H-[2Nal][dC]Y[dW]KVCY-NH2; disulfide 2-7) | – | – | – | – | – | 50
7 | CC(C)[C@@H]1NC(=O)[C@H](CCCCN)NC(=O)[C@@H](Cc2c[nH]c3ccccc23)NC(=O)[C@H](Cc2ccc(O)cc2)NC(=O)[C@H](NC(=O)[C@@H](N)Cc2ccc3ccccc3c2)CSSC[C@@H](C(=O)N[C@H](C(N)=O)[C@@H](C)O)NC1=O | 733 | – | 2160 | 118 | – | –
8 | CC(C)[C@@H]1NC(=O)[C@H](CCCCN)NC(=O)[C@@H](Cc2c[nH]c3ccccc23)NC(=O)[C@H](Cc2ccc(O)cc2)NC(=O)[C@H](NC(=O)[C@H](N)Cc2ccc3ccccc3c2)CSSC[C@@H](C(=O)N[C@H](C(N)=O)[C@@H](C)O)NC1=O | – | – | 1580 | 306 | – | –
9 | CC(C)[C@@H]1NC(=O)[C@H](CCCCN)NC(=O)[C@@H](Cc2c[nH]c3ccccc23)NC(=O)[C@H](Cc2ccc(O)cc2)NC(=O)[C@H](NC(=O)[C@@H](N)Cc2ccc([N+](=O)[O-])cc2)CSSC[C@@H](C(=O)N[C@@H](Cc2ccc(O)cc2)C(N)=O)NC1=O (H-[Phe(4-NO2)][dC]Y[dW]KVCY-NH2; disulfide 2-7) | 177 | 632 | 3220 | 23.4 | 101 | –
10 | CC(C)[C@@H]1NC(=O)[C@H](CCCCN)NC(=O)[C@@H](Cc2c[nH]c3ccccc23)NC(=O)[C@H](Cc2ccc(O)cc2)NC(=O)[C@H](NC(=O)[C@@H](N)Cc2ccc3ccccc3c2)CSSC[C@@H](C(=O)N[C@@H](Cc2ccc3ccccc3c2)C(N)=O)NC1=O | 161 | 1000 | 2000 | 37.6 | 302 | –
11 | CC(C)[C@@H]1NC(=O)[C@H](CCCCN)NC(=O)[C@@H](Cc2c[nH]c3ccccc23)NC(=O)[C@H](Cc2ccc(O)cc2)NC(=O)[C@@H](NC(=O)[C@@H](N)Cc2ccc3ccccc3c2)CSSC[C@H](C(=O)N[C@@H](Cc2ccc3ccccc3c2)C(N)=O)NC1=O | – | – | – | – | – | 35.3
12 | CC(C)[C@H](NC(=O)[C@H](CCCCN)NC(=O)[C@@H](Cc1c[nH]c2ccccc12)NC(=O)[C@H](Cc1ccc(O)cc1)NC(=O)[C@@H](Cc1ccc(Cl)cc1)NC(=O)[C@H](N)Cc1ccc2ccccc2c1)C(=O)N[C@@H](Cc1ccccc1)C(=O)N[C@@H](Cc1ccc2ccccc2c1)C(N)=O | 619 | 1000 | 1000 | 526 | 178 | –
13 | CC(C)[C@@H]1NC(=O)[C@H](CCCCN)NC(=O)[C@@H](Cc2c[nH]c3ccccc23)NC(=O)[C@H](Cc2c[nH]cn2)NC(=O)[C@H](NC(=O)[C@@H](N)Cc2ccc3ccccc3c2)CSSC[C@@H](C(=O)N[C@@H](C(N)=O)C(c2ccccc2)c2ccccc2)NC1=O (H-[2Nal][dC]H[dW]KVC[dDip]-NH2; disulfide 2-7) | 1200 | 1000 | 1090 | – | 1000 | –
14 | CC(C)[C@@H]1NC(=O)[C@H](CCCCN)NC(=O)[C@@H](Cc2c[nH]c3ccccc23)NC(=O)[C@H](Cc2cccnc2)NC(=O)[C@H](NC(=O)[C@@H](N)Cc2ccc3ccccc3c2)CSSC[C@@H](C(=O)N[C@H](C(N)=O)C(c2ccccc2)c2ccccc2)NC1=O (H-[2Nal][dC][3Pal][dW]KVC[Dip]-NH2; disulfide 2-7) | 903 | 1000 | 1000 | 355 | 1000 | –
15 | CC[C@@H]1NC(=O)[C@H](CCCCN)NC(=O)[C@@H](Cc2c[nH]c3ccccc23)NC(=O)[C@H](Cc2ccc(O)cc2)NC(=O)[C@H](NC(=O)[C@H](N)Cc2ccccc2)CSSC[C@@H](C(=O)N[C@H](C(N)=O)[C@@H](C)O)NC1=O | 140 | 1000 | 1000 | 183 | – | –
16 | CC(C)[C@@H]1NC(=O)[C@H](CCCCN)NC(=O)[C@@H](Cc2c[nH]c3ccccc23)NC(=O)[C@H](Cc2ccc(O)cc2)NC(=O)[C@H](NC(=O)[C@@H](N)Cc2c[nH]c3ccccc23)CSSC[C@@H](C(=O)N[C@H](Cc2ccc3ccccc3c2)C(N)=O)NC1=O (H-W[dC]Y[dW]KVC[d2Nal]-NH2; disulfide 2-7) | 649 | 1000 | 588 | 77.2 | 221 | –
17 | CC(C)[C@H](NC(=O)[C@H](CCCCN)NC(=O)[C@@H](Cc1c[nH]c2ccccc12)NC(=O)[C@H](Cc1ccc(O)cc1)NC(=O)[C@@H](Cc1ccc(Cl)cc1)NC(=O)[C@@H](N)Cc1ccc2ccccc2c1)C(=O)N[C@@H](Cc1ccccc1)C(=O)N[C@@H](Cc1ccc2ccccc2c1)C(N)=O | 1610 | 1000 | 1000 | 1000 | 1960 | –
18 | CC(C)NC(=O)[C@@H]1CSSC[C@@H](NC(=O)[C@@H](N)Cc2ccc3ccccc3c2)C(=O)N[C@@H](Cc2ccc(O)cc2)C(=O)N[C@H](Cc2c[nH]c3ccccc23)C(=O)N[C@@H](CCCCN)C(=O)N[C@@H](C(C)C)C(=O)N1 | 1230 | 1000 | 1000 | 435 | – | –
19 | CC(C)[C@@H]1NC(=O)[C@H](CCCCN)NC(=O)[C@@H](Cc2c[nH]c3ccccc23)NC(=O)[C@H](Cc2ccc(O)cc2)NC(=O)[C@H](NC(=O)[C@H](N)Cc2ccccc2)C(C)(C)SSC[C@@H](C(=O)N[C@H](C(N)=O)[C@@H](C)O)NC1=O | 821 | 1000 | 1000 | 2550 | – | –
20 | CC(C)[C@@H]1NC(=O)[C@H](CCCCN)NC(=O)[C@@H](Cc2c[nH]c3ccccc23)NC(=O)[C@H](Cc2ccc(O)cc2)NC(=O)[C@@H](NC(=O)[C@H](N)Cc2ccc3ccccc3c2)CSSC[C@H](C(=O)N[C@@H](Cc2ccc3ccccc3c2)C(N)=O)NC1=O (stereo in doubt; 27) | 1000 | 1000 | 1000 | 139 | – | –
21 | CC(C)[C@@H]1NC(=O)[C@H](CCCCN)NC(=O)[C@@H](Cc2c[nH]c3ccccc23)NC(=O)[C@H](Cc2ccc(O)cc2)NC(=O)[C@H](NC(=O)[C@H](N)Cc2ccc3ccccc3c2)CSSC[C@@H](C(=O)N[C@H](Cc2ccc3ccccc3c2)C(N)=O)NC1=O | 1080 | 1000 | 1660 | 82.9 | 358 | –
22 | CC(C)[C@@H]1NC(=O)[C@H](CCCCN)NC(=O)[C@@H](Cc2c[nH]c3ccccc23)NC(=O)[C@H](Cc2ccc(O)cc2)NC(=O)[C@@H](NC(=O)[C@H](N)Cc2ccc3ccccc3c2)CSSC[C@H](C(=O)N[C@H](C(N)=O)[C@@H](C)O)NC1=O | 1000 | – | 4840 | 350 | – | –
23 | C[C@@H](O)[C@H](NC(=O)[C@@H]1CSSC[C@@H](NC(=O)[C@H](N)Cc2ccccc2)C(=O)N[C@@H](Cc2cccnc2)C(=O)N[C@H](Cc2c[nH]c3ccccc23)C(=O)N[C@@H](CCCCN)C(=O)N[C@@H]([C@@H](C)O)C(=O)N1)C(N)=O | 1360 | 1000 | 1000 | 566 | 1000 | –
24 | CC(=O)N[C@@H]1CSSC[C@@H](C(=O)N[C@H](C(N)=O)[C@@H](C)O)NC(=O)[C@H](C(C)C)NC(=O)[C@H](CCCCN)NC(=O)[C@@H](Cc2c[nH]c3ccccc23)NC(=O)[C@H](Cc2ccc(O)cc2)NC1=O | 1000 | 1000 | 1000 | 1000 | 1000 | –
25 | C[C@@H](O)[C@H](NC(=O)[C@H](Cc1ccccc1)NC(=O)[C@@H](NC(=O)[C@H](CCCCN)NC(=O)[C@@H](Cc1c[nH]c2ccccc12)NC(=O)[C@H](Cc1ccc(O)cc1)NC(=O)[C@@H](Cc1ccccc1)NC(=O)[C@@H](N)Cc1ccccc1)[C@@H](C)O)C(N)=O | 216 | 1000 | 1000 | 445 | 1180 | –
